# Experimental data published in PubChem BioAssay AID651628 (The Scripps Research Institute Molecular Screening Center, 2012).
# Values without a mark were called inactive. Active and inactive are the calls of the source.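 How the source made its calls: active means at least one off-target enzyme showing weaker fluorescent probe labeling in any proteome panel; inactive means no off-target enzyme affected in any panel.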
# Tested on: Membrane Proteome
# Test: anti-target inhibition in MCF7 proteome, late-stage follow-up, selectivity assay for PAD4 inhibitor project, cell lysate, gel-based fluorescence, soluble and membrane fractions (AID 651628)
# Conditions: CA-Rh gel-based ABPP, anti-target count, at 10 µM, active compounds read high
# Procedure, shortened: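 System: MCF7 soluble or membrane proteome; amount: proteome protein concentration of 1 mg/ml; technique: in-gel fluorescence after SDS-PAGE; medium: DPBS; controls: DMSO-only reference; doses: compound at 10 or 50 µM; probe or stimulus: Chloroacetamide-rhodamine (CA-Rh) labelling probe, 10 µM; timing: compound pre-incubation 1 h, then probe labelling 1 h, both 25 °C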
row,SMILES,number of anti-targets
1,COC(=O)c1cccc(-c2ccc3c(n2)C(=O)C(N)=CC3=O)n1,0
2,NC1=CC(=O)c2ccc(-c3cccc(C(=O)O)n3)nc2C1=O,0
3,NC1=CC(=O)c2ccc(-c3ccccn3)nc2C1=O,0
4,COC1=C(N)C(=O)c2nc(-c3nc(C(=O)O)c(C)c(-c4ccc(OC)c(OC)c4O)c3N)ccc2C1=O,0
5,COC(=O)c1nc(C(=O)OC)c(NC(C)=O)c(-c2ccccc2Br)c1C,0
6,O=C1C(O)=C(O)C(=O)c2ncccc21,2 (active)
7,COC1=C(Br)C(=O)c2ncccc2C1=O,> 5 (active)
8,COC(=O)c1cccc(-c2ccc3c(n2)C(=O)C(Br)=CC3=O)n1,0
9,O=C1C=C(Br)C(=O)c2ncccc21,> 5 (active)
10,COC1=C(N)C(=O)c2ncccc2C1=O,0
11,NC1=CC(=O)c2cccnc2C1=O,0
12,COC1=C(I)C(=O)c2nc(C#N)ccc2C1=O,> 5 (active)
13,COC1=CC(=O)c2nc(C#N)ccc2C1=O,> 5 (active)
14,COC1=C(Br)C(=O)c2nc(-c3ccccn3)ccc2C1=O,> 5 (active)
